From ChEMBL document CHEMBL1150354, “'Hybrid' benzofuran-benzopyran congeners as rigid analogs of hallucinogenic phenethylamines” (Bioorg Med Chem, 2008)

How the values were obtained:
[1] = molecular target: 5-hydroxytryptamine receptor 2A (Rattus norvegicus) (UniProt P14842); assay: Intrinsic activity at rat 5HT2A receptor expressed in mouse NIH3T3 cells assessed as stimulation of inositol phosphate accumulation relative to serotonin; format: functional, cell-based
Summary of the method: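 NIH-3T3 cells stably expressing rat 5-HT2A receptor (GF-6, 5500 fmol/mg), kept in DMEM with 300 μg/ml G-418. Read-out was stimulated radiolabeled inositol phosphate accumulation. Each plate normalized to water-stimulated wells (0%) and 10 μM serotonin (100%). EC50 and intrinsic activity given as mean (SEM) over n experiments.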

[2] = molecular target: T1, 5-hydroxytryptamine receptor 2A (Rattus norvegicus, UniProt P14842); assay: Displacement of [3H]ketanserin from rat 5HT2A receptor expressed in mouse NIH3T3 cells; format: cell-based
Summary of the method: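 Membranes came from NIH-3T3 cells stably expressing rat 5-HT2A receptor (GF-6, 5500 fmol/mg). Competition used 0.5nM [3H]-ketanserin against increasing test compound concentrations (ca. 10 pM - 10 μM). Curves were fitted to give Ki, reported as mean (SEM) over n experiments.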

[3] = system: Rattus norvegicus; assay: Hallucinogenic potency in ip dosed D-lysergic acid N,N-diethylamide-trained Sprague-Dawley rat after 30 mins; format: functional; details: 0.5 h
[4] = system: Rattus norvegicus; assay: Hallucinogenic activity in D-lysergic acid N,N-diethylamide-trained Sprague-Dawley rat assessed as disrupted behavior at 0.35 mg/kg, ip after 30 mins by two-lever drug discrimination assay; format: functional; details: route intraperitoneal
Summary of the method: (§1)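 Male Sprague-Dawley rats (200-220 g at start) trained to discriminate LSD tartrate (186 nmol/kg; 0.08 mg/kg, ip) from saline, FR50 food reinforcement, two levers. Test drug given ip 30 min before an extinction session. A session was scored as disruption if 50 presses on one lever were not completed within 5 min. %D is the percentage of rats disrupted at each dose.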

[5] = system: Rattus norvegicus; assay: Hallucinogenic activity in D-lysergic acid N,N-diethylamide-trained Sprague-Dawley rat assessed as selection of drug-appropriate lever at 0.35 mg/kg, ip after 30 mins by two-lever drug discrimination assay; format: functional; details: route intraperitoneal
Summary of the method: (§2)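 Male Sprague-Dawley rats (200-220 g at start) trained to discriminate LSD (0.08 mg/kg ip) from saline, FR50 food-reinforced two-lever task, training to ≥85% accuracy on 8 of 10 sessions. Test drug given ip 30 min before an extinction session, ended at 50 presses on one lever. %SDL is the percentage of rats choosing the drug lever per dose. Treatments randomized.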

[6] = system: Rattus norvegicus; assay: Hallucinogenic activity in D-lysergic acid N,N-diethylamide-trained Sprague-Dawley rat assessed as selection of drug-appropriate lever at 0.17 mg/kg, ip after 30 mins by two-lever drug discrimination assay; format: functional; details: route intraperitoneal; summary of the method: as §2
[7] = molecular target: T1, 5-hydroxytryptamine receptor 2A; assay: Agonist activity at rat 5HT2A receptor expressed in mouse NIH3T3 cells assessed as stimulation of inositol phosphate accumulation; format: functional, cell-based
Summary of the method: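 Read-out was stimulated radiolabeled inositol phosphate accumulation. Each plate normalized to water-stimulated wells (0%) and 10 μM serotonin (100%). EC50 and intrinsic activity given as mean (SEM) over n experiments.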

[8] = system: Rattus norvegicus; assay: Hallucinogenic activity in D-lysergic acid N,N-diethylamide-trained Sprague-Dawley rat assessed as disrupted behavior at 0.17 mg/kg, ip after 30 mins by two-lever drug discrimination assay; format: functional; details: route intraperitoneal; summary of the method: as §1
[9] = system: Rattus norvegicus; assay: Hallucinogenic activity in D-lysergic acid N,N-diethylamide-trained Sprague-Dawley rat assessed as selection of drug-appropriate lever at 0.69 mg/kg, ip after 30 mins by two-lever drug discrimination assay; format: functional; details: route intraperitoneal; summary of the method: as §2
[10] = system: Rattus norvegicus; assay: Hallucinogenic activity in D-lysergic acid N,N-diethylamide-trained Sprague-Dawley rat assessed as disrupted behavior at 0.69 mg/kg, ip after 30 mins by two-lever drug discrimination assay; format: functional; details: route intraperitoneal; summary of the method: as §1
[11] = system: Rattus norvegicus; assay: Hallucinogenic activity in D-lysergic acid N,N-diethylamide-trained Sprague-Dawley rat assessed as selection of drug-appropriate lever at 0.09 mg/kg, ip after 30 mins by two-lever drug discrimination assay; format: functional; details: route intraperitoneal; summary of the method: as §2
[12] = system: Rattus norvegicus; assay: Hallucinogenic activity in D-lysergic acid N,N-diethylamide-trained Sprague-Dawley rat assessed as disrupted behavior at 0.09 mg/kg, ip after 30 mins by two-lever drug discrimination assay; format: functional; details: route intraperitoneal; summary of the method: as §1
[13] = system: Rattus norvegicus; assay: Hallucinogenic activity in D-lysergic acid N,N-diethylamide-trained Sprague-Dawley rat assessed as selection of drug-appropriate lever at 0.25 mg/kg, ip after 30 mins by two-lever drug discrimination assay; format: functional; details: route intraperitoneal; summary of the method: as §2
[14] = system: Rattus norvegicus; assay: Hallucinogenic activity in D-lysergic acid N,N-diethylamide-trained Sprague-Dawley rat assessed as selection of drug-appropriate lever at 0.38 mg/kg, ip after 30 mins by two-lever drug discrimination assay; format: functional; details: route intraperitoneal; summary of the method: as §2
[15] = system: Rattus norvegicus; assay: Hallucinogenic activity in D-lysergic acid N,N-diethylamide-trained Sprague-Dawley rat assessed as selection of drug-appropriate lever at 0.50 mg/kg, ip after 30 mins by two-lever drug discrimination assay; format: functional; details: dose 0.5 mg/kg; route intraperitoneal; summary of the method: as §2
[16] = system: Rattus norvegicus; assay: Hallucinogenic activity in D-lysergic acid N,N-diethylamide-trained Sprague-Dawley rat assessed as disrupted behavior at 0.25 mg/kg, ip after 30 mins by two-lever drug discrimination assay; format: functional; details: route intraperitoneal; summary of the method: as §1
[17] = system: Rattus norvegicus; assay: Hallucinogenic activity in D-lysergic acid N,N-diethylamide-trained Sprague-Dawley rat assessed as disrupted behavior at 0.38 mg/kg, ip after 30 mins by two-lever drug discrimination assay; format: functional; details: route intraperitoneal; summary of the method: as §1
[18] = system: Rattus norvegicus; assay: Hallucinogenic activity in D-lysergic acid N,N-diethylamide-trained Sprague-Dawley rat assessed as disrupted behavior at 0.50 mg/kg, ip after 30 mins by two-lever drug discrimination assay; format: functional; details: dose 0.5 mg/kg; route intraperitoneal; summary of the method: as §1

5-hydroxytryptamine receptor 2A (Rattus norvegicus), sequence (P14842 whole entry): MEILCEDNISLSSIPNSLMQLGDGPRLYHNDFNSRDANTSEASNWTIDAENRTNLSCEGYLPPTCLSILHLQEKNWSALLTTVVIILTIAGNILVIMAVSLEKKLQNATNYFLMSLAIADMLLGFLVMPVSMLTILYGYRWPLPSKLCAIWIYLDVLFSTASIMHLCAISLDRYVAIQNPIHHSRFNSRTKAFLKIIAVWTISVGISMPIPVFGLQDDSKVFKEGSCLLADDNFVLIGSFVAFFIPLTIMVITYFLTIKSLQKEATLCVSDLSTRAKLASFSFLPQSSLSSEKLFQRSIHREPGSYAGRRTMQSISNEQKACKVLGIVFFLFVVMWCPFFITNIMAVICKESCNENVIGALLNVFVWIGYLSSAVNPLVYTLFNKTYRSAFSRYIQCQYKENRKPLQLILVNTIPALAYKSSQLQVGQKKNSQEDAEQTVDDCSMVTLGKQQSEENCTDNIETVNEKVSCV
T1 sequence (P14842 whole entry): as above

Compound | Intrinsic activity [1] | Ki [2] | EC50 [7] | also measured
CC(N)Cc1c2c(c(Br)c3c1OCC3)OCC2 (centres undefined) | 88% | 1 nM |  | 
CC(N)Cc1c2c(c(Br)c3c1OCCC3)OCC2 (centres undefined) | 74% | 5.3 nM | 78 nM | ED50 [3]: 1.16 µmol/kg; Activity [4]: 0%; Activity [5]: 41%; Activity [6]: 10%; Activity [8]: 17%; Activity [9]: 80%; Activity [10]: 0%
CC(N)Cc1c2c(c(Br)c3c1OCCC3)OCCC2 (centres undefined) | 72% | 3.1 nM | 258 nM | 
NCCc1c2c(c(Br)c3c1OCC3)OCCC2 | 61% | 11 nM | 9.4 nM | 
CC(N)Cc1c2c(c(Br)c3ccoc13)OCCC2 (centres undefined) | 102% | 1 nM | 13 nM | 
CC(N)Cc1c2c(c(Br)c3c1OCC3)OCCC2 (centres undefined) | 86% | 3.6 nM | 19 nM | ED50 [3]: 0.38 µmol/kg; Activity [4]: 0%; Activity [11]: 33%; Activity [5]: 83%; Activity [6]: 54%; Activity [8]: 0%; Activity [12]: 0%
NCCc1c2c(c(Br)c3c1OCCC3)OCCC2 | 61% | 4.5 nM | 241 nM | 
COc1cc(CC(C)N)c(OC)cc1Br (centres undefined) [BROLAMFETAMINE] | 73% |  |  | Activity [13]: 29%; Activity [14]: 50%; Activity [15]: 89%; Activity [16]: 46%; Activity [17]: 40%; Activity [18]: 36%
NCCc1c2c(c(Br)c3c1OCCC3)OCC2 | 64% | 8.4 nM | 146 nM | 
